According to ChEMBL document CHEMBL2086280, “Structure and bioactivity of steroidal saponins isolated from the roots of Chamaelirium luteum (false unicorn)” (J Nat Prod, 2012):
≈ marks a conversion by molar mass, not a printed value.

Columns and labels:
HT-29 = experiment: Cytotoxicity against human HT-29 cells after 6 days by SRB assay; format: functional, cell-based; conditions: HT-29, 144 h
Summary of the method: (§1)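 Seeded at 3000−5000 cells/well and exposed for 6 days to compounds diluted from 10 mg/mL DMSO stocks. The top final concentration was 50 μg/mL, carrying 0.5% DMSO final. Cells were ethanol-fixed and stained with sulforhodamine, with absorbance read at 540 nm against untreated controls. IC50 was interpolated from plots of percent control absorbance versus dose.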

MCF7 = experiment: Cytotoxicity against human MCF7 cells after 6 days by SRB assay; format: functional, cell-based; conditions: MCF7, 144 h; summary of the method: as §1
HeLa = experiment: Cytotoxicity against human HeLa cells after 6 days by SRB assay; format: functional, cell-based; conditions: 144 h; summary of the method: as §1
NFF = experiment: Cytotoxicity against human NFF cells after 6 days by SRB assay; format: cell-based; conditions: 144 h; summary of the method: as §1
K562 = experiment: Cytotoxicity against human K562 cells after 6 days by MTS assay; conditions: K562, 144 h
MM96L = experiment: Cytotoxicity against human MM96L cells after 6 days by SRB assay; format: functional, cell-based; conditions: 144 h; summary of the method: as §1

SMILES	IC50 (HT-29) [µg/mL]	IC50 (MCF7) [µg/mL]	IC50 (HeLa) [µg/mL]	IC50 (NFF) [µg/mL]	IC50 (K562) [µg/mL]	IC50 (MM96L) [µg/mL]
CC(=O)O[C@H]1CC[C@@]2(C)C(=CC[C@H]3[C@@H]4C[C@H](OC(C)=O)[C@H]([C@H](C)C(=O)CC[C@@H](C)CO)[C@@]4(C)CC[C@@H]32)C1	0.8 (≈ 1.55 µM)	0.8 (≈ 1.55 µM)	2.8 (≈ 5.42 µM)	2 (≈ 3.87 µM)	1.7 (≈ 3.29 µM)	1 (≈ 1.94 µM)
CC(C)[C@H](O)[C@H](O)C[C@@H](C)[C@H]1[C@@H](O)C[C@H]2[C@@H]3C[C@@H](O)[C@H]4C[C@@H](O[C@@H]5O[C@H](CO[C@@H]6O[C@H](CO)[C@@H](O)[C@H](O)[C@H]6O)[C@@H](O)[C@H](O)[C@H]5O)CC[C@]4(C)[C@H]3CC[C@]12C [CHAMAELIROSIDE A]	> 50	> 50	> 50	> 50	> 50	> 50
CC(=O)OC[C@H](C)CC[C@H](OC(C)=O)[C@@H](C)[C@H]1[C@@H](OC(C)=O)C[C@H]2[C@@H]3CC=C4C[C@@H](OC(C)=O)CC[C@]4(C)[C@H]3CC[C@]12C	4.5 (≈ 7.47 µM)	11 (≈ 18.2 µM)	16 (≈ 26.5 µM)	12 (≈ 19.9 µM)	4.5 (≈ 7.47 µM)	3.5 (≈ 5.81 µM)
CC(C)[C@H](O)[C@H](O)C[C@@H](C)[C@H]1[C@@H](O[C@@H]2O[C@H](CO)[C@@H](O)[C@H](O)[C@H]2O)C[C@H]2[C@@H]3C[C@@H](O)[C@H]4C[C@@H](O[C@@H]5O[C@H](CO[C@@H]6O[C@H](CO)[C@@H](O)[C@H](O)[C@H]6O)[C@@H](O)[C@H](O)[C@H]5O)CC[C@]4(C)[C@H]3CC[C@]12C [CHAMAELIROSIDE E]	> 50	> 50	> 50	> 50	> 50	> 50
CC(C)[C@H](O[C@@H]1O[C@H](C)[C@H](O)[C@H](O)[C@H]1O)[C@H](O)C[C@@H](C)[C@H]1[C@@H](O)C[C@H]2[C@@H]3C[C@@H](O)[C@H]4C[C@@H](O[C@@H]5O[C@H](CO[C@@H]6O[C@H](CO)[C@@H](O)[C@H](O)[C@H]6O)[C@@H](O)[C@H](O)[C@H]5O)CC[C@]4(C)[C@H]3CC[C@]12C [CHAMAELIROSIDE B]	> 50	> 50	> 50	> 50	> 50	> 50
CC(C)[C@H](O[C@@H]1O[C@H](C)[C@H](O)[C@H](O)[C@H]1O)[C@H](O)C[C@@H](C)[C@H]1[C@@H](O)C[C@H]2[C@@H]3CC(=O)[C@H]4C[C@@H](O[C@@H]5O[C@H](CO[C@@H]6O[C@H](CO)[C@@H](O)[C@H](O)[C@H]6O)[C@@H](O)[C@H](O)[C@H]5O)CC[C@]4(C)[C@H]3CC[C@]12C	> 50	> 50	> 50	> 50	> 50	> 50
CC(C)[C@H](O)[C@H](O)C[C@@H](C)[C@H]1[C@@H](O)C[C@H]2[C@@H]3CC(=O)[C@H]4C[C@@H](O[C@@H]5O[C@H](CO[C@@H]6O[C@H](CO)[C@@H](O)[C@H](O)[C@H]6O)[C@@H](O)[C@H](O)[C@H]5O)CC[C@]4(C)[C@H]3CC[C@]12C	> 50	> 50	> 50	> 50	> 50	> 50
CC(C)[C@@H]1OC(C)(C)O[C@@H]1C[C@@H](C)[C@H]1[C@@H](O)C[C@H]2[C@@H]3C[C@@H](O)[C@H]4C[C@@H](O)CC[C@]4(C)[C@H]3CC[C@]12C	3.5 (≈ 7.1 µM)	5 (≈ 10.1 µM)	4.3 (≈ 8.73 µM)	10 (≈ 20.3 µM)	8.5 (≈ 17.3 µM)	5 (≈ 10.1 µM)
CC(C)[C@H](O)[C@H](O)C[C@@H](C)[C@H]1[C@@H](O[C@@H]2O[C@H](CO)[C@@H](O)[C@H](O)[C@H]2O)C[C@H]2[C@@H]3CC(=O)[C@H]4C[C@@H](O[C@@H]5O[C@H](CO[C@@H]6O[C@H](CO)[C@@H](O)[C@H](O)[C@H]6O)[C@@H](O)[C@H](O)[C@H]5O)CC[C@]4(C)[C@H]3CC[C@]12C	> 50	> 50	> 50	> 50	> 50	> 50
CC(C)[C@H](O)[C@H](O)C[C@@H](C)[C@H]1[C@@H](O)C[C@H]2[C@@H]3C[C@@H](O)[C@H]4C[C@@H](O)CC[C@]4(C)[C@H]3CC[C@]12C	11 (≈ 24.3 µM)	13 (≈ 28.7 µM)	12 (≈ 26.5 µM)	22 (≈ 48.6 µM)	7 (≈ 15.5 µM)	8.5 (≈ 18.8 µM)
C[C@@H](CO)CC[C@H](O)[C@@H](C)[C@H]1[C@@H](O)C[C@H]2[C@@H]3CC=C4C[C@@H](O)CC[C@]4(C)[C@H]3CC[C@]12C	> 50	> 50	> 50	> 50	> 50	> 50
CC(=O)O[C@@H]1[C@H](O)[C@@H](O)[C@H](O[C@@H](C(C)C)[C@H](O)C[C@@H](C)[C@H]2[C@@H](O)C[C@H]3[C@@H]4C[C@@H](O)[C@H]5C[C@@H](O[C@@H]6O[C@H](CO[C@@H]7O[C@H](CO)[C@@H](O)[C@H](O)[C@H]7O)[C@@H](O)[C@H](O)[C@H]6O)CC[C@]5(C)[C@H]4CC[C@]23C)O[C@@H]1C [CHAMAELIROSIDE C]	> 50	> 50	> 50	> 50	> 50	> 50
C[C@@H]1CC[C@@]2(OC1)O[C@H]1C[C@H]3[C@@H]4CC=C5C[C@@H](O)CC[C@]5(C)[C@H]4CC[C@]3(C)[C@H]1[C@@H]2C [DISOGENIN]	> 50	> 50	> 50	> 50	> 50	> 50
CC(C)[C@H](O)[C@H](O)C[C@@H](C)[C@H]1[C@@H](O)C[C@H]2[C@@H]3CC(=O)[C@H]4C[C@@H](O)CC[C@]4(C)[C@H]3CC[C@]12C	13 (≈ 28.8 µM)	15 (≈ 33.3 µM)	15 (≈ 33.3 µM)	17 (≈ 37.7 µM)	5 (≈ 11.1 µM)	4.5 (≈ 9.99 µM)
C[C@H](CC[C@H](O)[C@@H](C)[C@H]1[C@@H](O)C[C@H]2[C@@H]3CC=C4C[C@@H](O[C@@H]5O[C@H](CO)[C@@H](O)[C@H](O)[C@H]5O)CC[C@]4(C)[C@H]3[C@H](O)C[C@]12C)CO[C@@H]1O[C@H](CO)[C@@H](O)[C@H](O)[C@H]1O [HELOSIDE A]	> 50	> 50	> 50	> 50	> 50	> 50
C[C@@H](CO)CC[C@H](O)[C@@H](C)[C@H]1[C@@H](O)C[C@H]2[C@@H]3CC=C4C[C@@H](O)CC[C@]4(C)[C@H]3[C@H](O)C[C@]12C [HELOGENIN]	> 50	> 50	> 50	> 50	> 50	> 50
C[C@@H](CO)CC[C@@H](O)[C@@H](C)[C@H]1[C@@H](O)C[C@H]2[C@@H]3CC=C4C[C@@H](O)CC[C@]4(C)[C@H]3CC[C@]12C	> 50	> 50	> 50	> 50	> 50	> 50
CC(=O)OC[C@H](C)CC[C@@H](OC(C)=O)[C@@H](C)[C@H]1[C@@H](OC(C)=O)C[C@H]2[C@@H]3CC=C4C[C@@H](OC(C)=O)CC[C@]4(C)[C@H]3CC[C@]12C	6.5 (≈ 10.8 µM)	7.5 (≈ 12.4 µM)	13 (≈ 21.6 µM)	13 (≈ 21.6 µM)	8.5 (≈ 14.1 µM)	4.5 (≈ 7.47 µM)
